Laboratory results: article PMC11319731 (Nature Communications, 2024)

Experiments:
[1] = test system: PD-L2, B7H3 (CD276), B7H4, Vista; assay: Western blot of other PD-L1 family proteins in HCT116; format: cell-based; conditions: 5μM Arg6-MPHP, HCT116, WB
[2] = molecular target: PD-L1 in HCT116 cells (Homo sapiens, UniProt Q9NZQ7); assay: Immunofluorescence; format: cell-based; conditions: HCT116, incubation for 10 h, LSCM
In short: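 HCT116 colon cancer cells were exposed to test peptide carrying an N-terminal Arg6 cell-penetrating hexamer, or to an Arg6-tagged random-sequence control peptide. PD-L1 was labelled with red dye and HSC70 or LAMP2 with green dye, and cells were imaged by laser scanning confocal microscopy (10 h incubation stated for the HSC70 pairing). Intensity profiles were plotted along a line, with colocalization given as Pearson's R.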

Sequence of PD-L1 in HCT116 cells (Q9NZQ7 19-290): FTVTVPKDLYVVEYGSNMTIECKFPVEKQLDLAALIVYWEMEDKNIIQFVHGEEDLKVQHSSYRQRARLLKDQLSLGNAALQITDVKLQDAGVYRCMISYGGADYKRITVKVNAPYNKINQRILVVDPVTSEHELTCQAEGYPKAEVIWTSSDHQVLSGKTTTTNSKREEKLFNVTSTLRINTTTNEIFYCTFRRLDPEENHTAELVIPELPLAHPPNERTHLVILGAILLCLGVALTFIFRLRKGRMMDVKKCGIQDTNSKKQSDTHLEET

**Q.** `C[C@H](O)[C@@H](NC(=O)[C@H]1CCCN1C(=O)[C@@H](CCCCN)NC(=O)[C@@H](CO)NC(=O)[C@@H](Cc1ccc(O)cc1)NC(=O)[C@@H](CC(N)=O)NC(=O)CCOCCOCCOCCNC(=O)[C@H](CCC(N)=O)NC(=O)[C@H](CCCNC(=N)N)NC(=O)[C@H](Cc1ccccc1)NC(=O)[C@H](CCC(=O)O)NC(=O)[C@H](CCCCN)NC(=O)[C@H](CS)NC(=O)[C@H](CCCNC(=N)N)NC(=O)[C@H](CCCNC(=N)N)NC(=O)[C@H](CCCNC(=N)N)NC(=O)[C@H](CCCNC(=N)N)NC(=O)[C@H](CCCNC(=N)N)NC(=O)[C@@H](N)CCCNC(=N)N)C(=O)N[C@H](CC(=O)O)C(=O)N[C@H](CCCNC(=N)N)C(=O)N[C@H](CCC(N)=O)C(=O)N[C@H](Cc1ccc(O)cc1)C(=O)N[C@H](Cc1c[nH]cn1)C(=O)N[C@H](Cc1ccccc1)C(=O)O` [Arg6-MPHP] was tested. Which “impact on other PD-L1 family proteins (PD-L2, B7H3 (CD276), B7H4, Vista)” value [1] did it give?
**A.** negligible

**Q.** What about the “colocalization of PD-L1 and HSC70” value [2] of the same molecule?
**A.** conspicuous colocalization
